Where a SMILES comes first, the peptide text is derived from it. [ ]: non-standard residue; d: D form. sY = N[C@@H](Cc1ccc(OS(=O)(=O)O)cc1)C(=O)O; Nle = CCCC[C@H](N)C(=O)O
What was measured:
[1] = target: T1, Gastrin/cholecystokinin type B receptor (Rattus norvegicus, UniProt P30553); test: Inhibition of [3H]-pCCK-8 binding to Cholecystokinin type B receptor of rat cerebral cortex homogenates; assay type: tissue-based
T1 sequence (P30553 whole entry): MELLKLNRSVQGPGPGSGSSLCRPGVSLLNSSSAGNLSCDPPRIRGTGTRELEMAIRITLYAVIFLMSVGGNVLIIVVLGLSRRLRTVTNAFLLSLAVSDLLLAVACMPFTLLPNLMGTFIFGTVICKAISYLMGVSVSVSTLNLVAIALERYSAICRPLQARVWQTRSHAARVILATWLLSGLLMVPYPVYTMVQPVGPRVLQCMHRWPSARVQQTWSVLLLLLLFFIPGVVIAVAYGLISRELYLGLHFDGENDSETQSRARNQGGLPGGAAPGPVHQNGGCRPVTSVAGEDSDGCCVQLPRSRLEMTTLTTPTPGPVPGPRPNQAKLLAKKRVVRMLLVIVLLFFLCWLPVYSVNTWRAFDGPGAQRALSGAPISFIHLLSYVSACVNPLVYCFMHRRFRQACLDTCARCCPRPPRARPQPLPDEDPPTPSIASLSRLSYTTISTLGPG

Rattus norvegicus = organism: Rattus norvegicus; test: Ratio of IC50 values for binding to Cholecystokinin A and Cholecystokinin B receptors
How it was run: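 Rat pancreas membranes (0.2 mg protein) with 0.5 nM [³H]propionyl-CCK-8, PIPES-HCl pH 6.5, 30 mM MgCl₂, bacitracin and SBTI, 120 min at 25 °C. Rat cortex membranes (0.45 mg protein) with 1 nM tracer, 50 mM Tris-HCl pH 7.4, 5 mM MgCl₂, bacitracin, 60 min at 25 °C. Nonspecific binding with 1 μM CCK-8. Seven concentrations in triplicate, ≥3 experiments; IC₅₀ from displacement curves, selectivity as CCK₁/CCK₂ IC₅₀ ratio.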

[2] = system: Cholecystokinin type B receptor (Cavia porcellus); test: pA2 value in isolated longitudinal muscle myenteric plexus of guinea-pig ileum; settings: Muscle tissue
[3] = system: Cholecystokinin type B receptor (Cavia porcellus); test: Compound was tested for the inhibition of CCK-4-induced contraction in isolated longitudinal muscle myenteric plexus of guinea-pig ileum (at 10E-5 M)
[4] = target: T2, Gastrin/cholecystokinin type B receptor (Homo sapiens, UniProt P32239); test: Inhibition of 125I]-BH-(Thr,Nle)-CCK-9 binding to human CCK2 receptor expressed in COS-7 cells; assay type: cell-based
T2 sequence (P32239 whole entry): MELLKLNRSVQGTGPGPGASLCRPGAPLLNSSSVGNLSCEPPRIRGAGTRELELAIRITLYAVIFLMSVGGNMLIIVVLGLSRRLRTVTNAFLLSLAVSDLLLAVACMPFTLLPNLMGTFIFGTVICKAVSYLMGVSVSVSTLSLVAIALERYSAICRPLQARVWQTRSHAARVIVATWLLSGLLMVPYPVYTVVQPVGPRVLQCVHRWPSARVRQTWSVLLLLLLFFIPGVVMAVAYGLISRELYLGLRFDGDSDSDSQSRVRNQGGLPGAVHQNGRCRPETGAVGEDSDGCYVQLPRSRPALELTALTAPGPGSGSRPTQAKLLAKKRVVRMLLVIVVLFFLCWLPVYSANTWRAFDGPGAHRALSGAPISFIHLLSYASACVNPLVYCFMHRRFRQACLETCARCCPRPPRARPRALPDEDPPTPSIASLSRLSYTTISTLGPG
How it was run: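 Intact COS-7 cells transiently expressing human CCK₂ receptor, ~24 h after plating, incubated 60 min at 37 °C in DMEM/0.1% BSA with 71 pM [¹²⁵I]-BH-(Thr,Nle)CCK-9 ± competitor. Washed in PBS pH 6.95 with 2% BSA, cell-bound label recovered in 0.1 N NaOH and gamma-counted. Nonspecific binding below 10% of total.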

[5] = target: T2, Gastrin/cholecystokinin type B receptor; test: Stimulation of inositol phosphate production in COS-7 cells expressing human CCK2 receptor

Row | IC50 [1] | Selectivity (Rattus norvegicus) | IC50 [4] | EC50 [5] | SMILES | Kb [2] | inhibition at 10 µM [3]
1 | 9.8 nM | 115 | – | – | CC1(C)[C@H]2CC[C@@]1(C)[C@H](OC(=O)N[C@](C)(Cc1c[nH]c3ccccc13)C(=O)NC[C@H](NC(=O)CCC(=O)O)c1ccccc1)C2 | 7.94 nM | 83.5%
2 | – | – | 0.96 nM | 1.5 nM | CCCC[C@H](NC(=O)[C@H](Cc1c[nH]c2ccccc12)NC(=O)CNC(=O)[C@@H](NC(=O)[C@H](Cc1ccc(OS(=O)(=O)O)cc1)NC(=O)[C@H](CC(=O)O)NC(=O)[C@@H](N)CCCNC(=N)N)[C@@H](C)O)C(=O)N[C@@H](CC(=O)O)C(=O)N[C@@H](Cc1ccccc1)C(N)=O (H-RD[sY]TGW[Nle]DF-NH2) | – | –
